We go through two compounds from ChEMBL document CHEMBL4118192, “BET bromodomain ligands: Probing the WPF shelf to improve BRD4 bromodomain affinity and metabolic stability” (Bioorg Med Chem, 2018).

Data set [1] can be described thus: Apparent half life in human liver microsomes at 3 uM. It is filed as ADME, microsome. Conditions: read-out: t1/2(app). (In general: Microsomes from liver hold many membrane-bound enzymes, among them those of drug oxidation.)
A short description of data set [2]: Intrinsic clearance in human liver microsomes at 3 uM. To be noted: read-out: CLH. It is filed as ADME, microsome.
For data set [3], the system named is NCI-H23. The data set can be described thus: Growth inhibition of human NCI-H23 cells at 10 uM after 48 hrs by sulforhodamine B assay relative to control. Conditions: NCI-H23, 48 h, read-out: GI. It is filed as functional. The procedure, abridged:
(§1)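 NCI-60 human cancer cell line screen, single-dose pass: cells exposed to 10 μM for 48 h. Cellular protein content read out by sulforhodamine B staining, and growth inhibition expressed relative to untreated control.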
(In SRB staining, fixed cells bind dye roughly in proportion to their protein.)

The subject of data set [4] is HCT-116. The data set can be described thus: Growth inhibition of human HCT116 cells at 10 uM after 48 hrs by sulforhodamine B assay relative to control. It is filed as functional. To be noted: HCT-116, 48 h, read-out: GI. A digest of the protocol: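 NCI-60 single-dose screen at 10 μM for 48 h. Percent growth inhibition was measured by sulforhodamine B staining of cellular protein.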

The subject of data set [5] is SW-620. Description: Growth inhibition of human SW620 cells at 10 uM after 48 hrs by sulforhodamine B assay relative to control. It is filed as functional. To be noted: SW-620, 48 h, read-out: GI. The procedure, abridged: (§2)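 NCI-60 human cancer cell line screen, single dose of 10 μM for 48 h. Cellular protein content read by sulforhodamine B staining; growth inhibition expressed relative to untreated control.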

Data set [6] relates to SK-OV-3. The data set can be described thus: Growth inhibition of human SKOV3 cells at 10 uM after 48 hrs by sulforhodamine B assay relative to control. To be noted: SK-OV-3, 48 h, read-out: GI. It is filed as functional. The procedure, abridged:
as §1

In data set [7] the test system is SN12C. The data set can be described thus: Growth inhibition of human SN12C cells at 10 uM after 48 hrs by sulforhodamine B assay relative to control. It is filed as functional. To be noted: read-out: GI. A digest of the protocol: as §1
The subject of data set [8] is SF-295. Description: Growth inhibition of human SF295 cells after 48 hrs by sulforhodamine B assay. To be noted: SF-295, 48 h. It is filed as functional. A digest of the protocol: (§3)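 NCI-60 panel follow-up: five concentrations from 10 nM to 100 μM, 48 h exposure. Growth read by sulforhodamine B protein staining. GI50 derived from the concentration-response, with the concentration for total growth inhibition (TGI) also recorded when below 100 μM.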

Data set [9] has as its system SNB-19. Description: Growth inhibition of human SNB19 cells after 48 hrs by sulforhodamine B assay. It is filed as functional. Conditions: SNB-19, 48 h. The procedure, abridged: as §3
Data set [10] deals with Malme-3M. Description: Growth inhibition of human MALME-3M cells after 48 hrs by sulforhodamine B assay. It is filed as functional. A digest of the protocol: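 NCI-60 panel screen. Cells were exposed for 48 h at five concentrations between 10 nM and 100 μM. Cellular protein was read by sulforhodamine B staining, and GI50 and total growth inhibition (TGI) concentrations were derived.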

Data set [11] relates to SK-MEL-2. Description: Growth inhibition of human SK-MEL-2 cells after 48 hrs by sulforhodamine B assay. It is filed as functional. To be noted: SK-MEL-2, 48 h. The procedure, abridged: as §3
Data set [12] relates to NCI/ADR-RES. The data set can be described thus: Growth inhibition of human NCI-ADR-RES cells after 48 hrs by sulforhodamine B assay. It is filed as functional. The procedure, abridged: as §3
The test system of data set [13] is MDA-MB-468. Description: Growth inhibition of human MDA-MB-468 cells after 48 hrs by sulforhodamine B assay. It is filed as functional. To be noted: MDA-MB-468, 48 h. A digest of the protocol:
as §3

Data set [14] has as its target ATPase family AAA domain-containing protein 2B (Homo sapiens) (UniProt Q9ULI0). Description: Inhibition of human partial length ATAD2B (Q955 to R1082 residues) expressed in bacterial expression system assessed as residual activity at 1 uM by BROMOscan assay relative to control.
Data set [15] deals with Bromodomain-containing protein 2 (Homo sapiens) (UniProt P25440). The data set can be described thus: Inhibition of human partial length BRD2 bromodomain 1 (K71 to N194 residues) expressed in bacterial expression system assessed as residual activity at 1 uM by BROMOscan assay relative to control.
The target in data set [16] is Bromodomain-containing protein 3 (Homo sapiens) (UniProt Q15059). The data set can be described thus: Inhibition of human partial length BRD3 bromodomain 1 (P24 to E144 residues) expressed in bacterial expression system assessed as residual activity at 1 uM by BROMOscan assay relative to control.
Data set [17] concerns the target Bromodomain-containing protein 4 (Homo sapiens, UniProt O60885). Description: Inhibition of human partial length BRD4 bromodomain 1 (N44 to E168 residues) expressed in bacterial expression system assessed as residual activity at 1 uM by BROMOscan assay relative to control.
For data set [18], the target named is Bromodomain-containing protein 9 (Homo sapiens) (UniProt Q9H8M2). Description: Inhibition of human partial length BRD9 (R130 to V259 residues) expressed in bacterial expression system assessed as residual activity at 1 uM by BROMOscan assay relative to control.
Data set [19] has as its target Bromodomain testis-specific protein (Homo sapiens) (UniProt Q58F21). Description: Inhibition of human partial length BRDT bromodomain 1 (N21 to E137 residues) expressed in bacterial expression system assessed as residual activity at 1 uM by BROMOscan assay relative to control.
In data set [20] the target is Peregrin (Homo sapiens) (UniProt P55201). Description: Inhibition of human partial length BRPF1 (E627 to G740 residues) expressed in bacterial expression system assessed as residual activity at 1 uM by BROMOscan assay relative to control.
For data set [21], the target named is CREB-binding protein (Homo sapiens) (UniProt Q92793). The data set can be described thus: Inhibition of human partial length CREBBP (R1081 to G1197 residues) expressed in bacterial expression system assessed as residual activity at 1 uM by BROMOscan assay relative to control.
The target of data set [22] is Histone acetyltransferase KAT2B (Homo sapiens) (UniProt Q92831). The data set can be described thus: Inhibition of human partial length PCAF (G715 to D831 residues) expressed in bacterial expression system assessed as residual activity at 1 uM by BROMOscan assay relative to control.
In data set [23] the target is SWI/SNF-related matrix-associated actin-dependent regulator of chromatin subfamily A member 4 (Homo sapiens) (UniProt P51532). The data set can be described thus: Inhibition of human partial length SMARCA4 (A1448 to S1575 residues) expressed in bacterial expression system assessed as residual activity at 1 uM by BROMOscan assay relative to control.
For data set [24], the target named is Bromodomain and WD repeat-containing protein 1 (Homo sapiens) (UniProt Q9NSI6). Description: Inhibition of human partial length WDR9 bromodomain 2 (A1310 to E1430 residues) expressed in bacterial expression system assessed as residual activity at 1 uM by BROMOscan assay relative to control.
Data set [25] concerns U-251. The data set can be described thus: Growth inhibition of human U251 cells at 10 uM after 48 hrs by sulforhodamine B assay relative to control. It is filed as functional. To be noted: U-251, 48 h, read-out: GI. A digest of the protocol: as §2
Data set [26] deals with RXF 393. Description: Growth inhibition of human RXF393 cells at 10 uM after 48 hrs by sulforhodamine B assay relative to control. It is filed as functional. To be noted: RXF 393, 48 h, read-out: GI. A digest of the protocol:
as §1

For data set [27], the system named is NCI-H23. The data set can be described thus: Growth inhibition of human NCI-H23 cells after 48 hrs by sulforhodamine B assay. It is filed as functional. Conditions: NCI-H23, 48 h. A digest of the protocol: as §3
For data set [28], the system named is UACC-62. The data set can be described thus: Growth inhibition of human UACC62 cells after 48 hrs by sulforhodamine B assay. It is filed as functional. To be noted: UACC-62, 48 h. The procedure, abridged: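 NCI-60 panel cells treated at five concentrations from 10 nM to 100 μM for 48 h. Read-out by sulforhodamine B protein stain. GI50 and total growth inhibition (TGI, if below 100 μM) taken from the concentration-response data.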

For data set [29], the system named is PC-3. The data set can be described thus: Growth inhibition of human PC3 cells after 48 hrs by sulforhodamine B assay. It is filed as functional. Conditions: PC-3, 48 h. A digest of the protocol:
as §3

Sequence of ATPase family AAA domain-containing protein 2B (Homo sapiens) (Q9ULI0 whole entry, the tested form may be a part): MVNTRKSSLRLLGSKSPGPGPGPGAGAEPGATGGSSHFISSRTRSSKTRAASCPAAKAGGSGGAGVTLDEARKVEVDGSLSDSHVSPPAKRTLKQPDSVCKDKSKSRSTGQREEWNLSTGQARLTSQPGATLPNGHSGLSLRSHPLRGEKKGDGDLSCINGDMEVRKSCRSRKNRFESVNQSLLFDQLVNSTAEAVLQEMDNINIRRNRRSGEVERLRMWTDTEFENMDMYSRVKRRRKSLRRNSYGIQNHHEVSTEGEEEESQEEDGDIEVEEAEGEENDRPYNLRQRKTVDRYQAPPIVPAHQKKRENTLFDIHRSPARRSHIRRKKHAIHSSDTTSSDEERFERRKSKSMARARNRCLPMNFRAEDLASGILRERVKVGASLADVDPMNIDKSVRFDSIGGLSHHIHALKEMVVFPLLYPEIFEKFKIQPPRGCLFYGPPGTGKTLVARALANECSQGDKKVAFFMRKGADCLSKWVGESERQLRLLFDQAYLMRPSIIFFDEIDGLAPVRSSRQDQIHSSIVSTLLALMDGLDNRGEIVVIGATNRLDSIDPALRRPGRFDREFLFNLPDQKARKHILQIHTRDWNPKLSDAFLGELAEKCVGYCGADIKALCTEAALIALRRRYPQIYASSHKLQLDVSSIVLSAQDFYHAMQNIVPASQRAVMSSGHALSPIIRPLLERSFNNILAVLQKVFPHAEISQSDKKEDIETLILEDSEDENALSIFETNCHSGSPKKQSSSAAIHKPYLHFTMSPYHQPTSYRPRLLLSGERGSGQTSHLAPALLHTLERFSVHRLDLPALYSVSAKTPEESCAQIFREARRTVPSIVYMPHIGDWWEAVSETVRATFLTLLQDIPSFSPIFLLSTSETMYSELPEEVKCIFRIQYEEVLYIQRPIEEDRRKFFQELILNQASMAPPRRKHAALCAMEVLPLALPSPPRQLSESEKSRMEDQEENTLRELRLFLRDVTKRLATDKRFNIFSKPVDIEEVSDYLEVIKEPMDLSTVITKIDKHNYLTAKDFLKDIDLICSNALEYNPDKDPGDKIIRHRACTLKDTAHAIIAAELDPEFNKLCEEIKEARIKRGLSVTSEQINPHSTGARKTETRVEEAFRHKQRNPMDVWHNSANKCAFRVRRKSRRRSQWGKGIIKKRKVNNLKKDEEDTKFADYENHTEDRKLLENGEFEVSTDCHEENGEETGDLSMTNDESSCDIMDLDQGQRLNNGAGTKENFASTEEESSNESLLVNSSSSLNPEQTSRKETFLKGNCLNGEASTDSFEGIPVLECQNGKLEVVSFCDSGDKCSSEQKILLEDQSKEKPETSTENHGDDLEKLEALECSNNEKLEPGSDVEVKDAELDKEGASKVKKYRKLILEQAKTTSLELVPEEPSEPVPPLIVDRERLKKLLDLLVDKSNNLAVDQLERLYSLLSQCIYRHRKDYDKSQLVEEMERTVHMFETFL
Sequence of SWI/SNF-related matrix-associated actin-dependent regulator of chromatin subfamily A member 4 (Homo sapiens) (P51532 whole entry, the tested form may be a part): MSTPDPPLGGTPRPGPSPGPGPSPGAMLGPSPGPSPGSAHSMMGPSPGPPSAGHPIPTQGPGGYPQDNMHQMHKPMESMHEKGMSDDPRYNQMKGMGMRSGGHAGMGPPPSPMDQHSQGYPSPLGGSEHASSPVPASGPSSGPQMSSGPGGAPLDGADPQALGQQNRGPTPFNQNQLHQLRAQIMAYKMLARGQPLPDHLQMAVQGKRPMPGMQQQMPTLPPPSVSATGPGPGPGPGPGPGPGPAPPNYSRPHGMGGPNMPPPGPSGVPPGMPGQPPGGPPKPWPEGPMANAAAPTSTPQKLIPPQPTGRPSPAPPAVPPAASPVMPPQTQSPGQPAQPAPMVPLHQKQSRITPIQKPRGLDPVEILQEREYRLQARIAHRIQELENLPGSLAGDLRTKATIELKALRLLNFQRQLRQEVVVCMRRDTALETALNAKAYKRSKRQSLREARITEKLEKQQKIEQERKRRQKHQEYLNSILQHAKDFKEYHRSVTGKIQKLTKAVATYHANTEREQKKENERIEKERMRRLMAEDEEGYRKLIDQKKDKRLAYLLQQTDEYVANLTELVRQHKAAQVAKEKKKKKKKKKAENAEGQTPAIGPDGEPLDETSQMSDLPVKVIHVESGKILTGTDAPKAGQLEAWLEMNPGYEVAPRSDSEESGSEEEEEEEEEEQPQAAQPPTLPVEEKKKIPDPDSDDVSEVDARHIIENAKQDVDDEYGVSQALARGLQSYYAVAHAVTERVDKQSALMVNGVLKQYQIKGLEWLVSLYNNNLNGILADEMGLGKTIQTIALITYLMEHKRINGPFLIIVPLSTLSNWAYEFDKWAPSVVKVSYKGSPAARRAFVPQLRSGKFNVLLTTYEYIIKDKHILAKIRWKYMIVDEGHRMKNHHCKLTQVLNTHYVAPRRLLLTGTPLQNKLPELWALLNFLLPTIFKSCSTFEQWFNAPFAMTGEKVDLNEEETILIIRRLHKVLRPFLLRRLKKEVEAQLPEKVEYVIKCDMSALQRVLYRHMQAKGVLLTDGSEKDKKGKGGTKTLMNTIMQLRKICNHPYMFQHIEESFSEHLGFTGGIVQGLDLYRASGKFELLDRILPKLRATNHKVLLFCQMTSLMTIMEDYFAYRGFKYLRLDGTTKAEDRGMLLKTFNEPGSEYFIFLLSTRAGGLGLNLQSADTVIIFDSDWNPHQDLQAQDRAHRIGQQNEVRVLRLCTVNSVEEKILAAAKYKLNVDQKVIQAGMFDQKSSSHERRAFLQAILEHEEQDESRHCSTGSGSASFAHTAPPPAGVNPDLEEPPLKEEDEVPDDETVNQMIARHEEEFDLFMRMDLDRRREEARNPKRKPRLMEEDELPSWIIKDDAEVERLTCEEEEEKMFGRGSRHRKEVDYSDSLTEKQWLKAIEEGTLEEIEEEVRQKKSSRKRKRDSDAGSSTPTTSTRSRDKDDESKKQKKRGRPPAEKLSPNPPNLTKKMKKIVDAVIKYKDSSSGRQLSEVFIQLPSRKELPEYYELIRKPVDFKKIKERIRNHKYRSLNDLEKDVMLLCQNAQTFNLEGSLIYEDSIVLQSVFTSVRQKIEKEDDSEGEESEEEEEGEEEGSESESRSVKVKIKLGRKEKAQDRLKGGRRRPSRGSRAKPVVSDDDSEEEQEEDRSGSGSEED
Sequence of Histone acetyltransferase KAT2B (Homo sapiens) (Q92831 whole entry, looked up, the tested form may be a part): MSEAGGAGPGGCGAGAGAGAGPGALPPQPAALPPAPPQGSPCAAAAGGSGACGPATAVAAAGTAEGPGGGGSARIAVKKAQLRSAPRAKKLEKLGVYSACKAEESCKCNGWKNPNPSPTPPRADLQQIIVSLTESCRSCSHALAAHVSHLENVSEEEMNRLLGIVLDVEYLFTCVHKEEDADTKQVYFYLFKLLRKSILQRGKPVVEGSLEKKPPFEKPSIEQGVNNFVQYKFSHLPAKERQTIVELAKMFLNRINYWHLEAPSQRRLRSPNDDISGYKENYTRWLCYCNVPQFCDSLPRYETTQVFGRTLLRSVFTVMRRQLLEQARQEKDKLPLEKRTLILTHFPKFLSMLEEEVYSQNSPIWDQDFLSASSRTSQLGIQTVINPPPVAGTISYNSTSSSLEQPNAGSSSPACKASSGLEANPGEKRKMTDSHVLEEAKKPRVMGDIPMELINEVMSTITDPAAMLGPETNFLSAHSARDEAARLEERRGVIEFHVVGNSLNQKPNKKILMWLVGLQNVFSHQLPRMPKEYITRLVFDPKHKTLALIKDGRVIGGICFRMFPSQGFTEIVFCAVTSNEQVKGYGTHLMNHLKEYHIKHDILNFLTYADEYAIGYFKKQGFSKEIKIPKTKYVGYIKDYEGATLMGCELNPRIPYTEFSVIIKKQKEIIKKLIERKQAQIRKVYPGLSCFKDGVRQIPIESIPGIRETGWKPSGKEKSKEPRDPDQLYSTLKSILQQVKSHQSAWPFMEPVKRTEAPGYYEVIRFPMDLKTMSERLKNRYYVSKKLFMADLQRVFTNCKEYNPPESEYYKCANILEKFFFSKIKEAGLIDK
Sequence of Bromodomain-containing protein 3 (Homo sapiens) (Q15059 2-726 limits assumed): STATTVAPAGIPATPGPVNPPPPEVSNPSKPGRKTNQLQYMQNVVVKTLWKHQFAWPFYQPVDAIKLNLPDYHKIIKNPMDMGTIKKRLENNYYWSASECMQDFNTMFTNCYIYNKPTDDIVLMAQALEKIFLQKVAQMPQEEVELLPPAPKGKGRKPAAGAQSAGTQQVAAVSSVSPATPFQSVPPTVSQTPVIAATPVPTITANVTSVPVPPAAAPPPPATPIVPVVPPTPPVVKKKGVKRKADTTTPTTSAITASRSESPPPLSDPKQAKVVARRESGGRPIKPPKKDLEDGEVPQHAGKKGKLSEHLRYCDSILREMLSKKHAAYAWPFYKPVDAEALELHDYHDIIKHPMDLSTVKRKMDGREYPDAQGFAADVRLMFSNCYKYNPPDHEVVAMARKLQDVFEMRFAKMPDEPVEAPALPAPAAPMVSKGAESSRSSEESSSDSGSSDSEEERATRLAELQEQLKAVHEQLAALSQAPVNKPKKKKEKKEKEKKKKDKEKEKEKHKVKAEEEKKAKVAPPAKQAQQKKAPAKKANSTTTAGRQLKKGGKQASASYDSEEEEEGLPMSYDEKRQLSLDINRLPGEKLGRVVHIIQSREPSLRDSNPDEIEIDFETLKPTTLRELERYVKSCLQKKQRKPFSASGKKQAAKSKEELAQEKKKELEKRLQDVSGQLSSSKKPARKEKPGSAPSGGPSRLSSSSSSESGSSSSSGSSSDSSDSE

Turning to `Cc1noc(C)c1-c1cc(O)cc(C(O)c2ccccc2)c1` (stereo unspecified), the half-life at 3 µM in data set [1] was determined as 39.8 min. Further, in data set [2], the microsomal CLint at 3 µM came out at 34.8 µL/min/mg. In addition, the inhibition of growth at 10 µM in [3] stood at 31.9%; in data set [4], 42%; in [5], 27.9%; in data set [6] it was 56.3%; in data set [7] it was 25.5%. Also, the concentration for 50% growth inhibition (GI50) (as a rule, the concentration giving 50% growth inhibition) in [8] amounted to 7.31 µM; in [9], 5.69 µM; in [10], 28.9 µM; in data set [11], 23.5 µM; in data set [12] it was 6.32 µM; in data set [13], 1.89 µM. Also, net growth in [13] stopped (TGI) at 40.6 µM. Further, the Activity in [14] was found to be 66%; in data set [15] it was 1.4%; in [16], 0.5%; in data set [17], 3.7%; in data set [18], 100%; in data set [19], 8.8%. Also, the Activity in data set [20] was found to be 100%; in data set [21] it was 43%; in [22] it was 93%; in data set [23], 100%; in [24], 100%.

As for `COc1ccccc1S(=O)(=O)Nc1ccc2c(c1)CN(C)C(=O)N2`, the inhibition of growth at 10 µM is 43.3% in [3]; 50.3% in data set [4]; 40.6% in data set [5]; 50% in data set [25]; 50.9% in data set [6]; 26.7% in data set [26]. Moreover, the inhibition of growth at 10 µM in [7] came out at 46.8%. The GI50 was determined as 8.5 µM in data set [27]; 13.5 µM in data set [8]; 4.8 µM in [9]; 29.5 µM in [11]; 0.7 µM in [28]; 17.4 µM in [12]. Further, the GI50 in [29] is 28.2 µM; in [13], 1.5 µM. Besides, in [13], net growth stopped (TGI) at 47.9 µM.
